Assay results from different studies.
Compare with care: the assays were run in different laboratories. pIC50: −log10 of the molar value.
FAAH: Fatty-acid amide hydrolase 1 (FAAH, Homo sapiens, UniProt O00519)
TOP2A: DNA topoisomerase 2-alpha (TOP2A, Homo sapiens, UniProt P11388)
DHFR: Dihydrofolate reductase (DHFR, Homo sapiens, UniProt P00374)
HTR2B: 5-hydroxytryptamine receptor 2B (HTR2B, Homo sapiens, UniProt P41595)
HTR2C: 5-hydroxytryptamine receptor 2C (HTR2C, Homo sapiens, UniProt P28335)

O=C(Nc1ccc(-c2cccc3cccnc23)cc1)C1CCN(S(=O)(=O)c2ccccc2Cl)CC1 — pIC50 (FAAH; enzyme activity, inhibitor, fluorescence): 6.87
O=c1nc(SCc2cc(F)cc(C(F)(F)F)c2)nc(SCc2ccc3ccccc3n2)[nH]1 — pIC50 (TOP2A; enzyme activity, inhibitor): 4.73
CC1CCC(C(C)C)C(OC(=O)C=Cc2ccc(O)c(O)c2)C1 (stereo not drawn) — pIC50 (DHFR; enzyme activity, inhibitor, absorbance): 6.74
Cc1[nH]c2ccccc2c1C(=O)C(C)N1CCC(c2nccn2C)C1 (stereo not drawn) — pIC50 (HTR2B; calcium signal, antagonist): 7.43
COc1ccc(NC(=S)NN=Cc2ccc(N3CCCCC3)cc2)cc1 — pIC50 (DHFR; enzyme activity, inhibitor): 4.35
c1ccc(O[C@H]2CCN(Cc3ccc(-c4ccn[nH]4)o3)C2)cc1 — pIC50 (HTR2B; calcium signal, antagonist): 4.81
O=c1nc(SCc2cc(F)cc(C(F)(F)F)c2)nc(SCc2ccc3ncsc3c2)[nH]1 — pIC50 (TOP2A; enzyme activity, inhibitor): 4.44
S=C(NN=Cc1ccc(N2CCCCC2)cc1)NC1CCCCC1 — pIC50 (DHFR; enzyme activity, inhibitor): 4.39
O=C(Nc1ccc(-c2cnc3ccccc3c2)cc1)C1CCN(S(=O)(=O)c2ccccc2Cl)CC1 — pIC50 (FAAH; enzyme activity, inhibitor, fluorescence): 7.80
Cc1cccc(C)c1NC(=S)NN=Cc1ccc(N2CCCCC2)cc1 — pIC50 (DHFR; enzyme activity, inhibitor): 4.74
NCC1Cc2cc(F)ccc2N(C(=O)Cc2cc(F)ccc2Br)C1 (stereo not drawn) — pIC50 (HTR2C; calcium signal, antagonist): 4.36
S=C(NCc1ccccc1)NN=Cc1ccc(N2CCCCC2)cc1 — pIC50 (DHFR; enzyme activity, inhibitor): 4.51
O=C(O)/C=C/c1ccc(O)c(O)c1 — pIC50 (DHFR; enzyme activity, inhibitor, absorbance): 3.98
S=C(NCCc1ccccc1)NN=Cc1ccc(N2CCCCC2)cc1 — pIC50 (DHFR; enzyme activity, inhibitor): 4.64
O=C(C=Cc1ccc(O)c(O)c1)OCCc1ccccc1 — pIC50 (DHFR; enzyme activity, inhibitor, absorbance): 4.94
O=C(Nc1ccc(-c2ccc3ccccc3n2)cc1)C1CCN(S(=O)(=O)c2ccccc2Cl)CC1 — pIC50 (FAAH; enzyme activity, inhibitor, fluorescence): 8.46
Cc1nc(CSc2nc(SCc3ccc(C(F)(F)F)cc3)nc(=O)[nH]2)cs1 — pIC50 (TOP2A; enzyme activity, inhibitor): 4.19
CC(C)NCC(COc1cccc2ccccc12)OC(=O)C=Cc1ccc(O)c(O)c1 (stereo not drawn) — pIC50 (DHFR; enzyme activity, inhibitor, absorbance): 7.32
CC(C)c1ccc(CSc2nc(SCc3ccc4sccc4c3)[nH]c(=O)n2)cc1 — pIC50 (TOP2A; enzyme activity, inhibitor): 4.85
S=C(NN=Cc1ccc(N2CCCCC2)cc1)Nc1c(Cl)cccc1Cl — pIC50 (DHFR; enzyme activity, inhibitor): 4.44
Cc1cccc(OCCCC(=O)N2CCNCc3ccccc32)c1 — pIC50 (HTR2B; calcium signal, antagonist): 4.77
Cc1ccc(CNC(=S)NN=Cc2ccc(N3CCCCC3)cc2)cc1 — pIC50 (DHFR; enzyme activity, inhibitor): 4.47
COc1ccccc1CC1CCN(CC(=O)c2cc(C)[nH]c2C)C1 (stereo not drawn) — pIC50 (HTR2C; calcium signal, antagonist): 4.64
O=c1nc(SCc2cc(F)cc(C(F)(F)F)c2)nc(SCc2ccc3sccc3c2)[nH]1 — pIC50 (TOP2A; enzyme activity, inhibitor): 4.88
Cc1cccc(C(CO)N2CCN(Cc3cc(O)ccc3Cl)CC2)c1 (stereo not drawn) — pIC50 (HTR2B; calcium signal, antagonist): 6.16
O=C(Nc1ccc(-c2cccc3ncccc23)cc1)C1CCN(S(=O)(=O)c2ccccc2Cl)CC1 — pIC50 (FAAH; enzyme activity, inhibitor, fluorescence): 7.71
Cc1[nH]c2ccccc2c1SCCNC(=O)C1NCCC1C1CC1 (stereo not drawn) — pIC50 (HTR2C; calcium signal, antagonist): 4.42
Nc1ccccc1OC(=O)C=Cc1ccc(O)c(O)c1 — pIC50 (DHFR; enzyme activity, inhibitor, absorbance): 4.77
O=C1CC(CCNCc2ccc(-c3cccc(Br)c3)o2)CN1 (stereo not drawn) — pIC50 (HTR2B; calcium signal, antagonist): 5.06
O=[N+]([O-])c1ccc(NC(=S)NN=Cc2ccc(N3CCCCC3)cc2)cc1 — pIC50 (DHFR; enzyme activity, inhibitor): 4.79
